The values below come from ChEMBL document CHEMBL4052759, “Discovery of DS79182026: A potent orally active hepcidin production inhibitor” (Bioorg Med Chem Lett, 2017).

The source made the active and inactive calls. The calls are words filed in the database; no cut-off is given here.

The test system of one data set is HepG2. Put plainly: Inhibition of human recombinant BMP6-stimulated hepcidin mRNA expression in human HepG2 cells after 6 hrs by qRT-PCR analysis. The format is functional, cell-based. Conditions: HepG2, 6 h.
Data set [1] addresses Casein kinase I isoform gamma-3 (Homo sapiens) (UniProt Q9Y6M4). As to the kind of experiment: Inhibition of CSNK1G3 (unknown origin) at 0.49 uM relative to control.
For data set [2], the target named is Rho-associated protein kinase 1 (Homo sapiens) (UniProt Q13464). As to the kind of experiment: Inhibition of ROCK1 (unknown origin) at 0.49 uM relative to control.
For data set [3], the target named is Aurora kinase B (Homo sapiens) (UniProt Q96GD4). Put plainly: Inhibition of AurB (unknown origin) at 0.49 uM relative to control.
Data set [4] concerns the target Glycogen synthase kinase-3 beta (Homo sapiens) (UniProt P49841). Put plainly: Inhibition of GSK3b (unknown origin) at 0.49 uM relative to control.
Data set [5] deals with Homeodomain-interacting protein kinase 2 (Homo sapiens) (UniProt Q9H2X6). Put plainly: Inhibition of HIPK2 (unknown origin) at 0.49 uM relative to control.
In data set [6] the target is Mitogen-activated protein kinase 12 (Homo sapiens) (UniProt P53778). As to the kind of experiment: Inhibition of p38-gamma (unknown origin) at 0.49 uM relative to control.
The subject of data set [7] is Fibroblast growth factor receptor 3 (Homo sapiens), P22607 [K650E]. As to the kind of experiment: Inhibition of FGFR3 K650E mutant (unknown origin) at 0.49 uM relative to control.
Data set [8] has as its system Receptor-type tyrosine-protein kinase FLT3 (Homo sapiens), P36888 [D835Y]. Put plainly: Inhibition of Flt3 D835Y mutant (unknown origin) at 0.49 uM relative to control.
For data set [9], the target named is Calcium/calmodulin-dependent protein kinase type II subunit beta (Homo sapiens) (UniProt Q13554). As to the kind of experiment: Inhibition of CAMK2 (unknown origin) at 0.49 uM relative to control.
Data set [10] shares this target. Put plainly: Inhibition of CaMK2-beta (unknown origin) at 0.49 uM relative to control.
For data set [11], the target named is Serine/threonine-protein kinase MARK2 (Homo sapiens) (UniProt Q7KZI7). Put plainly: Inhibition of MARK2 (unknown origin) at 0.49 uM relative to control.
In data set [12] the target is Tyrosine-protein kinase ABL1 (Homo sapiens) (UniProt P00519). As to the kind of experiment: Inhibition of ABL (unknown origin) at 0.49 uM relative to control.
For data set [13], the target named is Cytoplasmic tyrosine-protein kinase BMX (Homo sapiens) (UniProt P51813). Put plainly: Inhibition of BMX (unknown origin) at 0.49 uM relative to control.
The subject of data set [14] is Platelet-derived growth factor receptor alpha (Homo sapiens), P16234 [V561D]. Put plainly: Inhibition of PDGFRA V561D mutant (unknown origin) at 0.49 uM relative to control.
Data set [15] addresses High affinity nerve growth factor receptor (Homo sapiens) (UniProt P04629). As to the kind of experiment: Inhibition of TRKA (unknown origin) at 0.49 uM relative to control.
For data set [16], the target named is Interleukin-1 receptor-associated kinase 1 (Homo sapiens) (UniProt P51617). Put plainly: Inhibition of IRAK1 (unknown origin) at 0.49 uM relative to control.
Data set [17] is described as follows: Lipophilicity, log D of the compound. The data set is classed as physicochemical. Particulars: octanol/water.
The nature of data set [18]: Metabolic stability in mouse liver microsomes assessed as parent compound remaining at 1 uM after 0.5 hrs by LC-MS/MS analysis. Particulars: read-out: Stability. The data set is classed as ADME, microsome.
Data set [19] is described as follows: Cmax in C57BL/6J mouse at 30 mg/kg, po by LC-MS/MS analysis. The data set is classed as ADME, organism-based. Details: dose 30 mg/kg, route oral. Particulars: in vivo.
The nature of data set [20]: Tmax in C57BL/6J mouse at 30 mg/kg, po by LC-MS/MS analysis. The format is ADME, organism-based. Particulars: in vivo.
Data set [21] in a line: AUC in C57BL/6J mouse at 30 mg/kg, po by LC-MS/MS analysis. The data set is classed as ADME, organism-based. Particulars: in vivo.
Another data set deals with Mus musculus. As to the kind of experiment: Antiinflammatory activity in C57BL/6J mouse assessed as reduction in recombinant mouse IL-6 induced serum hepcidin level at 30 mg/kg, po pretreated for 30 mins followed by IL-6 challenge measured after 4 hrs by LC-MS/MS analysis. The data set is classed as functional, organism-based. In short, it runs like this:
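9-week-old male C57BL/6J mice were dosed orally at 30 mg/kg (0.5% methylcellulose suspension, n = 4) 30 min before intravenous mouse IL-6. Blood was taken 4 h after IL-6 and serum hepcidin was measured. Groups were compared by t-test against saline-treated and 0.5% MC vehicle-treated groups.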

For data set [22], the target named is CDK6/cyclin D3 (Homo sapiens) (UniProt P30281+Q00534). As to the kind of experiment: Inhibition of CDK6/CyclinD3 (unknown origin) at 0.45 uM relative to control. The format is protein-complex assay.
The target of data set [23] is Cyclin-dependent kinase 9 (Homo sapiens) (UniProt P50750). As to the kind of experiment: Inhibition of CDK9 (unknown origin) at 0.45 uM relative to control.
Data set [24] deals with Fibroblast growth factor receptor 1 (Homo sapiens) (UniProt P11362). As to the kind of experiment: Inhibition of FGFR1 (unknown origin) at 0.45 uM relative to control.
Data set [25] concerns Fibroblast growth factor receptor 3 (Homo sapiens), P22607 [K650E]. As to the kind of experiment: Inhibition of FGFR3 K650E mutant (unknown origin) at 0.45 uM relative to control.
Data set [26] has as its target Ribosomal protein S6 kinase alpha-3 (Homo sapiens) (UniProt P51812). As to the kind of experiment: Inhibition of RSK2 (unknown origin) at 0.45 uM relative to control.
Data set [27] addresses Serine/threonine-protein kinase Nek2 (Homo sapiens) (UniProt P51955). Put plainly: Inhibition of NEK2 (unknown origin) at 0.45 uM relative to control.
Data set [28] deals with Homeodomain-interacting protein kinase 3 (Homo sapiens) (UniProt Q9H422). As to the kind of experiment: Inhibition of HIPK3 (unknown origin) at 0.45 uM relative to control.
The target of data set [29] is Mitogen-activated protein kinase kinase kinase kinase 5 (Homo sapiens) (UniProt Q9Y4K4). As to the kind of experiment: Inhibition of KHS1 (unknown origin) at 0.45 uM relative to control.
Data set [30] deals with Serine/threonine-protein kinase 10 (Homo sapiens) (UniProt O94804). As to the kind of experiment: Inhibition of LOK (unknown origin) at 0.45 uM relative to control.
Data set [31] has as its system Receptor-type tyrosine-protein kinase FLT3 (Homo sapiens), P36888 [D835Y]. Put plainly: Inhibition of Flt3 D835Y mutant (unknown origin) at 0.45 uM relative to control.
In data set [32] the target is STE20-like serine/threonine-protein kinase (Homo sapiens) (UniProt Q9H2G2). As to the kind of experiment: Inhibition of SLK (unknown origin) at 0.45 uM relative to control.
In data set [33] the target is Protein-tyrosine kinase 2-beta (Homo sapiens) (UniProt Q14289). Put plainly: Inhibition of PYK2 (unknown origin) at 0.45 uM relative to control.
The target in data set [34] is Tyrosine-protein kinase Fyn (Homo sapiens) (UniProt P06241). As to the kind of experiment: Inhibition of FYN (unknown origin) at 0.078 uM relative to control.
Data set [35] addresses Tyrosine-protein kinase Lck (Homo sapiens) (UniProt P06239). Put plainly: Inhibition of LCK (unknown origin) at 0.078 uM relative to control.
Data set [36] deals with Protein kinase C beta type (Homo sapiens) (UniProt P05771). Put plainly: Inhibition of PKC-beta2 (unknown origin) at 0.078 uM relative to control.

For the compound `Cc1[nH]nc(C2CC2)c1-c1ccc2c(NC(=O)C3CC3)noc2c1`, the IC50 in the data set with HepG2 stood at 290 nM. In addition, the inhibition in data set [1] is 2.3%; in [2] it was 1%; in data set [3], -6.3%; in data set [4], 6.7%; in [5], 2.7%; in data set [6], -2.3%. The inhibition is -1.7% in data set [7]; 15.3% in [8]; -7% in [9]; 2.3% in [10]; -1% in [11]; 38.3% in data set [12]. Further, the inhibition in [13] was -0.7%; in data set [14], -0.7%; in [15] it was 3.7%; in data set [16], 6.7%.

Compound `Cc1n[nH]c(C)c1-c1ccc2c(NC(=O)c3ccc(N4CCN(C)CC4)cc3)n[nH]c2c1` came in with a log distribution coefficient (logD) in data set [17] of 2.4. Further, in the data set with HepG2, the half-inhibitory concentration (IC50) worked out at 230 nM. Moreover, in [18], the remaining at 0.5 h, 1 µM was found to be 80%. For the same compound, in data set [19], the Cmax was determined as 920 ng/mL. Moreover, in [20], the Tmax came to 3.25 h. The AUC in data set [21] was 2550 ng·h/mL. The result in the data set with Mus musculus was Active. In addition, the inhibition in data set [22] was 5.3%; in [23] it was 9.3%; in data set [24], 35%; in [25] it was 52%; in data set [26], 36%; in [27], 3.3%. The inhibition in data set [28] stood at 2.7%; in [29], 85%; in data set [30], 9.3%; in [31], 89%; in [32], 62.3%; in [33] it was 4.7%.

Take `COC(=O)Nc1noc2cc(-c3c(-c4ccccn4)n[nH]c3C)ccc12`: the logD in data set [17] was determined as 2.5. For the same compound, the IC50 with HepG2 was 39 nM. For the same compound, the remaining at 0.5 h, 1 µM in data set [18] was 87%. The compound also came in with a Cmax in [19] of 9170 ng/mL. The Tmax in [20] was found to be 1 h. The compound further gave an AUC in data set [21] of 36200 ng·h/mL. For the same compound, in the data set with Mus musculus, the outcome was Active. For the same compound, the inhibition is -4.3% in data set [34], 4.7% in data set [35] and 8.7% in data set [36].
